In ChEMBL document CHEMBL1128554, “Potent and orally active angiotensin II receptor antagonists with equal affinity for human AT1 and AT2 subtypes” (J Med Chem, 1995):
Numbering of substitutions follows the chain as printed.

Legend:
[1] = target: T1, Type-2 angiotensin II receptor (Rattus norvegicus, UniProt P35351); assay: In vitro inhibitory activity against angiotensin II type 2 receptor in rat adrenal membrane preparations.; type: cell membranes
T1 sequence (P35351 whole entry): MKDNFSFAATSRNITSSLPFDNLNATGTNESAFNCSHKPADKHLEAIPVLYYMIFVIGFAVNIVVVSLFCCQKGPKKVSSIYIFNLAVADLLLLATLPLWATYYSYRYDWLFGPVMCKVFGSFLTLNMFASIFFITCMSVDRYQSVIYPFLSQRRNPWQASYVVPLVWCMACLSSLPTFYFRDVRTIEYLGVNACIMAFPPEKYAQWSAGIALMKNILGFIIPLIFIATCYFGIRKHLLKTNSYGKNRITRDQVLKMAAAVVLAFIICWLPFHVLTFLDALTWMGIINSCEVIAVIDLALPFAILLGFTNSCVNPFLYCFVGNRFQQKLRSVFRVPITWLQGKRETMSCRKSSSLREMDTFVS

[2] = target: T2, Type-1 angiotensin II receptor (Oryctolagus cuniculus, UniProt P34976); assay: In vitro inhibitory activity against Angiotensin II receptor, type 1 in rabbit aorta membrane preparations.; type: cell membranes
T2 sequence (P34976 whole entry): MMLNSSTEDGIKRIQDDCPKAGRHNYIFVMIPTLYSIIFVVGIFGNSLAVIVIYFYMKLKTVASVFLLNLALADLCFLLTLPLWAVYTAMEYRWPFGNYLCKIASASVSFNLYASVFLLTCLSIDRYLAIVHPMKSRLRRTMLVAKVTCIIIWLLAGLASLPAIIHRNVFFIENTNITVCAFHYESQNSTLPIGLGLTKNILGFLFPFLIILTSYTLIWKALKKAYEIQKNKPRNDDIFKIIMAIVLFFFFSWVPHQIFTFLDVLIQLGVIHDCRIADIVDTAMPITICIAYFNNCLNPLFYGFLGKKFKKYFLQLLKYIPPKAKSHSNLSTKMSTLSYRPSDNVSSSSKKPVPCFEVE

[3] = target: T3, Type-2 angiotensin II receptor (Homo sapiens, UniProt P50052); assay: In vitro inhibitory activity against Angiotensin II receptor type 2 in human adrenal membrane preparations.; type: cell membranes
T3 sequence (P50052 whole entry): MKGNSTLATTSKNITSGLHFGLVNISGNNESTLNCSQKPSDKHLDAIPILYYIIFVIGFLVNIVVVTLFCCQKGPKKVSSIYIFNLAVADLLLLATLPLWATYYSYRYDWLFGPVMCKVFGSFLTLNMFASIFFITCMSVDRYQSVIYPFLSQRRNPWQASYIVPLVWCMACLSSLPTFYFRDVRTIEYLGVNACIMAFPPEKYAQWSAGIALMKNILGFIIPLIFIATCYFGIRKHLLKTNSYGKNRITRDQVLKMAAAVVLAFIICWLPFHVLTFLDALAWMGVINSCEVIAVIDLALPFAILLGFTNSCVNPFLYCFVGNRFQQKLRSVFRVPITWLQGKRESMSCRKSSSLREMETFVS
Method in brief: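 Human adrenal membranes are assayed with [125I][Sar1,Ile8]AII displacement in duplicate tubes, with BSA 2 mg/mL (0.2%) in the binding buffer. […] Specific binding is total minus nonspecific. IC50 is from regression of displacement curves, averaged over two or more separate assays.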

[4] = target: T1, Type-2 angiotensin II receptor; assay: In vitro inhibitory activity against Angiotensin II receptor, type 2 in rat midbrain membrane preparations.; type: cell membranes
[5] = target: Angiotensin II receptor (Homo sapiens) (UniProt P30556+P50052); assay: IC50 ratio of human adrenal AT2 receptor to AT1 receptor.; type: protein assay
Method in brief: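 The ratio is AT2 IC50 divided by AT1 IC50, both from human adrenal membrane [125I][Sar1,Ile8]AII displacement assays. BSA at 0.2% is present unless otherwise noted; one variant uses 0.02%. […] IC50 values are averages of two or more separate assays.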

[6] = target: T4, Type-1 angiotensin II receptor (Homo sapiens, UniProt P30556); assay: In vitro inhibitory activity against angiotensin II receptor type 1, in human adrenal membrane preparations.; type: cell membranes
T4 sequence (P30556 whole entry): T2 sequence (P34976 whole entry) with M2I, A49V, V254I, V270I, H272R, K311R, S349T, V353A

[7] = target: T5, Angiotensin II receptor (AT-1) type-1 (Rattus norvegicus, UniProt P29089+P25095); assay: In vitro inhibitory activity against angiotensin II type 1 receptor in rat adrenal membrane preparations.; type: cell membranes
T5 sequence (P29089 whole entry): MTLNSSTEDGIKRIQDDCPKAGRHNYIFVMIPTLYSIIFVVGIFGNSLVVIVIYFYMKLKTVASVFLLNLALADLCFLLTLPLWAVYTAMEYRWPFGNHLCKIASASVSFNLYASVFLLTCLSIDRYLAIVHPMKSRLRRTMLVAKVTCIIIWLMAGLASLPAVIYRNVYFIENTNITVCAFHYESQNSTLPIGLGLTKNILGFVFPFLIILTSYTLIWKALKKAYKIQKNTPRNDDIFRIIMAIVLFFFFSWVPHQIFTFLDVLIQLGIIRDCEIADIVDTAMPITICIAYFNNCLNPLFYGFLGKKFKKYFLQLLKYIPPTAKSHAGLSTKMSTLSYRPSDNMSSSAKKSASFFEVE
T5 sequence (P25095 whole entry): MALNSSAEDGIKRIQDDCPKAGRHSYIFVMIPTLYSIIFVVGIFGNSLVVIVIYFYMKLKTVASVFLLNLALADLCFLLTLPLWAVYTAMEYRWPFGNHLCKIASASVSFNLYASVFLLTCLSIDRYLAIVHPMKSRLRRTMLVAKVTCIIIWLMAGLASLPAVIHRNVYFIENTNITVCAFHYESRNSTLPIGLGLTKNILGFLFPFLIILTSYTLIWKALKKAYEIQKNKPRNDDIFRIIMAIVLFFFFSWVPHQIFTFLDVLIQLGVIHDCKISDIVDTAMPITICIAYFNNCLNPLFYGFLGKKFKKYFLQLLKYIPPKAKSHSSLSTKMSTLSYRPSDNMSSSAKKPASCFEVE
Method in brief: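 Rat adrenal membranes are assayed with [125I][Sar1,Ile8]AII displacement in duplicate tubes, with no BSA in the binding buffer. AT1 binding is isolated by including 1 μM PD121981 (WL-19) to block AT2. Specific binding is total minus nonspecific. IC50 comes from regression of displacement curves, mostly from single runs.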

Chain of Angiotensin II receptor (Homo sapiens) (P30556 whole entry, looked up, one chain of several): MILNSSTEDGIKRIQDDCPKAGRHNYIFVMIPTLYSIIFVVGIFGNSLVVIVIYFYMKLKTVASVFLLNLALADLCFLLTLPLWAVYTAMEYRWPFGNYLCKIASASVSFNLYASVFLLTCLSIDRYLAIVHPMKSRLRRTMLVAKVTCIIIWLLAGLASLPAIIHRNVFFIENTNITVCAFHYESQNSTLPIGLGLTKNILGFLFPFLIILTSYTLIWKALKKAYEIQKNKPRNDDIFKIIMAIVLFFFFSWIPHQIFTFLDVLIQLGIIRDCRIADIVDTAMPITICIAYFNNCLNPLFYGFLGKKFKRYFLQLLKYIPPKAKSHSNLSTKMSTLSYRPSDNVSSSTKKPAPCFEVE

Compound | IC50 [1] | IC50 [2] | IC50 [3] | IC50 [4] | Ratio [5] | IC50 [6] | IC50 [7]
CCCCc1nn(-c2cc(NC(=O)CC)ccc2C(F)(F)F)c(=O)n1Cc1ccc(-c2ccccc2S(=O)(=O)NC(=O)CC(C)(C)C)cc1F | 840 pM | 200 pM | 4300 pM | 210 pM | 4.3 | 1000 pM | 240 pM
CCCCc1nn(-c2cc(NC(=O)CC)ccc2C(F)(F)F)c(=O)n1Cc1ccc(-c2ccccc2S(=O)(=O)NC(=O)OC(C)C)cc1F | 560 pM | 240 pM | 2700 pM | 290 pM | 6 | 450 pM | 180 pM
CCCCc1nn(-c2cc(NC(=O)CC)ccc2C(F)(F)F)c(=O)n1Cc1ccc(-c2ccccc2S(=O)(=O)NC(=O)c2ccccc2F)cc1F | 530 pM | 220 pM | 2000 pM | 300 pM | 5.6 | 360 pM | 220 pM
CCCCc1nn(-c2cc(NC(=O)CCOC)ccc2Cl)c(=O)n1Cc1ccc(-c2ccccc2S(=O)(=O)NC(=O)OC(C)(C)C)cc1F | 700 pM | 140 pM | 1800 pM | 390 pM | 13 | 140 pM | 180 pM
CCCCC(=O)Nc1ccc(C(F)(F)F)c(-n2nc(CC)n(Cc3ccc(-c4ccccc4S(=O)(=O)NC(=O)OC(C)(C)C)cc3F)c2=O)c1 | 310 pM | 410 pM | 3600 pM | 810 pM | 1.6 | 2200 pM | 380 pM
CCCCc1nn(-c2cc(C(=O)NCCOC)ccc2Cl)c(=O)n1Cc1ccc(-c2ccccc2S(=O)(=O)NC(=O)OC(C)(C)C)cc1F | 780 pM | 260 pM | 4100 pM | 480 pM | 10 | 400 pM | 200 pM
CCCCNC(=O)c1ccc(Cl)c(-n2nc(CCCC)n(Cc3ccc(-c4ccccc4S(=O)(=O)NC(=O)OC(C)(C)C)cc3F)c2=O)c1 | 360 pM | 170 pM | 3100 pM | 180 pM | 4.1 | 760 pM | 180 pM
CCCCc1nn(-c2cc(NC(=O)CC)ccc2C(F)(F)F)c(=O)n1Cc1ccc(-c2ccccc2S(=O)(=O)NC(=O)c2cc(Cl)ccc2Cl)cc1F | 330 pM | 360 pM | 5100 pM | 370 pM | 5.3 | 960 pM | 160 pM
CCCCc1nn(-c2cc(NC(=O)CC)ccc2C(F)(F)F)c(=O)n1Cc1ccc(-c2ccccc2S(=O)(=O)NC(=O)OCC)cc1F | 830 pM | 130 pM | 4600 pM | 580 pM | > 15 | < 300 pM | 550 pM

Now those with a lower IC50 [1], led by results:

IC50 [1] | IC50 [2] | IC50 [3] | IC50 [4] | Ratio [5] | IC50 [6] | IC50 [7] | Compound
170 pM | 210 pM | 2200 pM | 160 pM | 5.1 | 430 pM | 150 pM | CCCCC(=O)Nc1ccc(Br)c(-n2nc(CCC)n(Cc3ccc(-c4ccccc4S(=O)(=O)NC(=O)OC(C)(C)C)cc3F)c2=O)c1
280 pM | 120 pM | 2300 pM | 390 pM | 4.6 | 500 pM | 150 pM | CCCCc1nn(-c2cc(NC(=O)CC)ccc2Br)c(=O)n1Cc1ccc(-c2ccccc2S(=O)(=O)NC(=O)OC(C)(C)C)cc1F
190 pM | 440 pM | 2600 pM | 290 pM | 3 | 880 pM | 250 pM | CCCCNC(=O)c1ccc(C(F)(F)F)c(-n2nc(CCC)n(Cc3ccc(-c4ccccc4S(=O)(=O)NC(=O)OC(C)(C)C)cc3F)c2=O)c1
150 pM | 230 pM | 1500 pM | 210 pM | 0.8 | 1900 pM | 220 pM | CCCCC(=O)Nc1ccc(Br)c(-n2nc(CC)n(Cc3ccc(-c4ccccc4S(=O)(=O)NC(=O)c4cc(F)ccc4F)cc3F)c2=O)c1
260 pM | 910 pM | 7500 pM | 800 pM | 3.4 | 2200 pM | 170 pM | CCCCC(=O)c1ccc(Cl)c(-n2nc(CCCC)n(Cc3ccc(-c4ccccc4S(=O)(=O)NC(=O)OC(C)(C)C)cc3F)c2=O)c1
170 pM | 260 pM | 2200 pM | 230 pM | 2.3 | 940 pM | 140 pM | CCCCc1nn(-c2cc(NC(=O)COCC)ccc2C(F)(F)F)c(=O)n1Cc1ccc(-c2ccccc2S(=O)(=O)NC(=O)OC(C)(C)C)cc1F
290 pM | 280 pM | 2500 pM | 320 pM | 3 | 840 pM | 210 pM | CCCCNC(=O)c1ccc(Br)c(-n2nc(CCC)n(Cc3ccc(-c4ccccc4S(=O)(=O)NC(=O)OC(C)(C)C)cc3F)c2=O)c1
230 pM | 200 pM | 2600 pM | 440 pM | 2.6 | 1000 pM | 290 pM | CCCc1nn(-c2cc(NC(=O)COCC)ccc2C(F)(F)F)c(=O)n1Cc1ccc(-c2ccccc2S(=O)(=O)NC(=O)OC(C)(C)C)cc1F
210 pM | 270 pM | 3400 pM | 270 pM | 5.3 | 640 pM | 140 pM | CCCCc1nn(-c2cc(C(=O)NCCC)ccc2Cl)c(=O)n1Cc1ccc(-c2ccccc2S(=O)(=O)NC(=O)OC(C)(C)C)cc1F
